STK33 inh – inhibitors of purified STK33 kinase, primary screen, biochemical, ADP-Glo luminescence, homogeneous, cell-free | Serine/threonine-protein kinase 33 (Homo sapiens), Q9BYT3 | MBP phosphorylation | AID 2661, 2010 | inhibition, % at 10 µM | 320,000 compounds, 0.073% hits;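 active = inhibition at or above 25%, using the most active replicate where run in duplicate; inactive = inhibition below 25%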
GSK3 alpha inh – blockers of GSK3A enzyme activity – biochemical, luminescence, cell-free homogeneous, HTS, primary screen; GSK-3 alpha kinase, ADP-Glo luminescence, 60 min; inhibition, % at 10 µM; 320,000 compounds, 0.1% hits; Glycogen synthase kinase-3 alpha (Homo sapiens), P49840;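 active = more than half of replicates show inhibition above 20%; inconclusive = some but at most half of replicates above 20% inhibition; inactive = no replicate shows inhibition above 20%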;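 also: GST-tagged GSK-3 alpha with peptide substrate and 25 µM ATP; 0% = DMSO neutral wells and 100% = GW8510 positive control wells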
AI-2 QS modul – Vibrio harveyi AI-2 quorum sensing modulators, primary screen, JMH597 strain, luminescence/OD600 ratio; activity change, % at 7.5 µM; Vibrio harveyi JMH597 AI-2 luminescence/OD600 ratio, 9 h; active compounds read low; strain lacks LuxN and CqsS sensors; 0 = neutral-control median; 300,000 compounds, 0.4% hits; in the data active = activity change below about -75%, passing the limit was not always enough; inconclusive = no clear call, values can overlap the other calls;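 also: luminescence divided by OD600 gain over 9 h not by final OD600 alone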
CR mimetic SO – reduction of superoxide in aged yeast, primary screen, HTS. S. cerevisiae aged cells, superoxide DHE fluorescence; active compounds read low. 330,000 compounds, 0.18% hits. superoxide response (% of plate mean), % at 10 µM;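 active = superoxide response under a set limit, about three screen SD below normal, cut at about 65% in these data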;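 also: yeast aged for seven days with compound at 30 °C before DHE staining; 100% = average MFI of all compound-treated wells on the plate with controls excluded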
PolyA inh – polyadenylation inhibitors in yeast reporter cells, primary screen, luminescence, S. cerevisiae. S. cerevisiae SKY197-pL101 polyadenylation reporter, beta-gal luminescence; efflux-impaired pdr1/pdr3 knockout yeast; score 100 = 6 SD above DMSO. activity score, % at 12 µM. 300,000 compounds, 0.02% hits. AID 1875, 2009;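 active = lowest replicate activity score at least 50, where 100 means six control SD above control mean; inconclusive = lowest score under 50 but half or more replicates reach 50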;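 also: yeast exposed to compound for 9 h at 30 °C; higher score means more reporter readthrough which indicates perturbed polyadenylation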
GSK3beta inhib – human GSK3beta kinase inhibitors, primary screen, biochemical, cell-free homogeneous, HTS; Glycogen synthase kinase-3 beta (Homo sapiens), P49841; GST-GSK3beta kinase, ADP-Glo luminescence, 60 min; active compounds read low; 300,000 compounds, 0.038% hits; activity score (negative = inhibition), % at 10 µM;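 active = more than half of replicate wells score below -50%, meaning over 50% inhibition versus plate controls; inconclusive = some replicates but at most half score below -50%; inactive = no replicate scores below -50%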;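 also: 0% = median DMSO wells and -100% = median GW8510 positive control wells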
Target sequence (P49841 whole entry, looked up): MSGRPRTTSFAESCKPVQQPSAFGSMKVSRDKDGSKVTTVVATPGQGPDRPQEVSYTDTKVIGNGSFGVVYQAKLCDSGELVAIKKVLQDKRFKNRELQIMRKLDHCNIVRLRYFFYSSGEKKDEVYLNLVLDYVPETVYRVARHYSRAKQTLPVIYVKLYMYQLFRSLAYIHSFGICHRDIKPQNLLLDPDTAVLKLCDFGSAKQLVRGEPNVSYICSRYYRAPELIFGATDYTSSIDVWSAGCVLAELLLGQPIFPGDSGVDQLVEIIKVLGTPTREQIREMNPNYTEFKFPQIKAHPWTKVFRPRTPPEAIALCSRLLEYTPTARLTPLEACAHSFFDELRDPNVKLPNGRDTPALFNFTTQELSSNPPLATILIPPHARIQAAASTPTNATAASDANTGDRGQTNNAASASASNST
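Test system – GST-tagged human GSK3beta kinase, cell-free · Incubation – 60 min enzyme reaction, room temperature · Signal – ADP-Glo luminescence · Also added – peptide substrate and ATP at 25 µM · Controls – DMSO neutral wells and GW8510 at 20 µM as positive · Buffer or medium – Tris/MgCl2 kinase buffer · Measure – Luminescence-derived activity versus plate DMSO and GW8510 wells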
Numbers without * were called inactive. Rows were chosen to be rich in hits. Some 0.72% of all compounds tested hit in one or more screens of this group.

Results for COc1ccc(CC(C)NC2CCCCCC2)cc1 (configuration not stated) ?
STK33 inh: -2; GSK3 alpha inh: 5; AI-2 QS modul: 1; CR mimetic SO: 96; PolyA inh: -10; GSK3beta inhib: -1

How did CN1/C(=C\C=Nc2ccccc2)C(C)(C)c2ccccc21 do in these assays?
STK33 inh: -2; GSK3 alpha inh: 4; AI-2 QS modul: 13; CR mimetic SO: 102; PolyA inh: 21; GSK3beta inhib: 1

What do the screens show for `CCCN1CCc2cccc3c2[C@H]1Cc1ccc(O)c(O)c1-3`?
STK33 inh: -1; GSK3 alpha inh: 8; AI-2 QS modul: 18; CR mimetic SO: 33*; PolyA inh: 1; GSK3beta inhib: -3

How did CN1/C(=C\C=C\C2=[N+](C)c3ccc4ccccc4c3C2(C)C)C(C)(C)c2ccccc21 do in these assays?
STK33 inh: 26*; GSK3 alpha inh: 71*; CR mimetic SO: 224

Results for COC(=O)C1=C(c2cccc(OC)c2OC)C[C@@H]2CC[C@H]1N2C(=O)NC1CC1 ?
STK33 inh: 0; GSK3 alpha inh: -1; AI-2 QS modul: 24; CR mimetic SO: 101; PolyA inh: -7; GSK3beta inhib: 2

Results for CCN1C[C@]2(COC)CC[C@H](OC)[C@@]34C5C[C@H]6C(=O)C5[C@](O)(C[C@H]6OC)[C@@](O)(C(OC)C23)[C@@H]14 (some centres not stated) ?
STK33 inh: 0; GSK3 alpha inh: -2; AI-2 QS modul: -2; CR mimetic SO: 88; PolyA inh: inconclusive; GSK3beta inhib: 0

How did Cc1c(CCN)ccc2c1[nH]c1ccccc12 do in these assays?
STK33 inh: 2; GSK3 alpha inh: 3; AI-2 QS modul: 17; CR mimetic SO: 65*; PolyA inh: 3; GSK3beta inhib: -3

How did CC(=NCCCn1ccnc1)c1c(O)n(C2CCCCC2)c(=O)[nH]c1=O do in these assays?
STK33 inh: -1; GSK3 alpha inh: 67*; AI-2 QS modul: 6; CR mimetic SO: 108; PolyA inh: 0; GSK3beta inhib: 1

Results for Cc1nc2c(=O)n(C)c(=O)nc-2n(C)n1 ?
STK33 inh: -2; GSK3 alpha inh: 7; AI-2 QS modul: -95*; CR mimetic SO: 114; PolyA inh: 10; GSK3beta inhib: -23

Results for CCNC(=O)[C@H]1O[C@@H](n2cnc3c(N)ncnc32)[C@H](O)[C@@H]1O ?
STK33 inh: 2; GSK3 alpha inh: 14; AI-2 QS modul: 13; CR mimetic SO: 112; PolyA inh: -6; GSK3beta inhib: -6

How did O=c1[nH]c(=O)n(C2CCCCC2)c(O)c1C=NCCCn1ccnc1 do in these assays?
STK33 inh: -1; GSK3 alpha inh: 67*; AI-2 QS modul: -9; CR mimetic SO: 104; PolyA inh: 17; GSK3beta inhib: 2

Results for NC(=O)c1cn(C2OC(CO)C(O)C2O)c2ncnc(N)c12 (configuration not stated) ?
STK33 inh: 13; GSK3 alpha inh: 72*; AI-2 QS modul: 32; CR mimetic SO: 86; PolyA inh: 6; GSK3beta inhib: 0

Results for Cc1cc([N+](=O)[O-])c(Cl)cc1NC(=O)C(C)C ?
STK33 inh: 0; GSK3 alpha inh: -1; AI-2 QS modul: 13; CR mimetic SO: 106; PolyA inh: -3; GSK3beta inhib: 2

Results for CCN(CC)S(=O)(=O)c1ccc(N=Cc2c(O)n(-c3ccccc3)c(=O)[nH]c2=O)cc1 ?
STK33 inh: -1; GSK3 alpha inh: 1; AI-2 QS modul: 13; CR mimetic SO: 89; PolyA inh: -1; GSK3beta inhib: 2

What do the screens show for `C/C(=C\c1ccc(N(C)C)cc1)[N+](=O)[O-]`?
STK33 inh: 1; GSK3 alpha inh: -1; AI-2 QS modul: -91*; CR mimetic SO: 80; PolyA inh: 12; GSK3beta inhib: 0

Results for CCn1c(=O)cc(SCC(=O)N2CCC3(CC2)OCCO3)c2ccccc21 ?
STK33 inh: -1; GSK3 alpha inh: -2; AI-2 QS modul: 3; CR mimetic SO: 87; PolyA inh: 26; GSK3beta inhib: 4

Results for CCn1nc(-c2ccccc2)nc2c(=O)n(C)c(=O)nc1-2 ?
STK33 inh: 3; GSK3 alpha inh: 20; AI-2 QS modul: -93*; CR mimetic SO: 229; PolyA inh: -13; GSK3beta inhib: -32

What do the screens show for `CNc1cc(Cl)c2nonc2c1[N+](=O)[O-]`?
AI-2 QS modul: -90*; PolyA inh: -35; GSK3beta inhib: 1

How did O=c1[nH]c(=O)n(-c2ccc(Cl)cc2)c(O)c1C=Nc1ccc(S(=O)(=O)Nc2nccs2)cc1 do in these assays?
STK33 inh: -1; GSK3 alpha inh: -36; AI-2 QS modul: -78*; CR mimetic SO: 124; PolyA inh: 7; GSK3beta inhib: 0

Results for CCN(CC)CCN=Cc1c(O)n(C2CCCCCC2)c(=O)[nH]c1=O ?
STK33 inh: 1; GSK3 alpha inh: 13; AI-2 QS modul: 25; CR mimetic SO: 85; PolyA inh: 9; GSK3beta inhib: -4

How did CCC(C)n1c(O)c(C=Nc2cccc(C(F)(F)F)c2)c(=O)[nH]c1=S (configuration not stated) do in these assays?
STK33 inh: -1; GSK3 alpha inh: 0; AI-2 QS modul: 12; CR mimetic SO: 94; PolyA inh: 0; GSK3beta inhib: 0

How did CC(=NCCCn1ccnc1)c1c(O)n(-c2ccccc2)c(=O)[nH]c1=O do in these assays?
STK33 inh: 0; GSK3 alpha inh: 23; AI-2 QS modul: 3; CR mimetic SO: 112; PolyA inh: -20; GSK3beta inhib: -11

Results for CC(NS(=O)(=O)OCC(Cl)(Cl)Cl)c1ccccc1 (configuration not stated) ?
STK33 inh: -2; GSK3 alpha inh: -1; AI-2 QS modul: -8; CR mimetic SO: 103; PolyA inh: -27; GSK3beta inhib: 0

Results for CC1Oc2cc3c(-c4c(O)cc(O)c5c(O)c6c(cc45)OC(C)C(C)C6=O)c(O)cc(O)c3c(O)c2C(=O)C1C (configuration not stated) ?
STK33 inh: 0; GSK3 alpha inh: -1; AI-2 QS modul: -89*; CR mimetic SO: 88; PolyA inh: -7; GSK3beta inhib: 2

Bioassay records (PubChem)
